Experimental data published in ChEMBL document CHEMBL1155280, “New arylthioindoles and related bioisosteres at the sulfur bridging group. 4. Synthesis, tubulin polymerization, cell growth inhibition, and molecular modeling studies” (J Med Chem, 2009).
Active and inactive are the calls of the source. The calls are words filed in the database; no cut-off is given here.

Columns and labels:
[1] = Inhibition of tubulin polymerization after 20 mins by spectrophotometry
Outline: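 Tubulin 10 μM in 0.8 M monosodium glutamate, pH 6.6, preincubated 15 min at 30 °C with varying drug, chilled on ice. GTP added to 0.4 mM, turbidity at 350 nm followed 20 min at 30 °C. Extent of assembly measured; IC50 ± SD.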

[2] = test system: MCF7; assay: Growth inhibition of human MCF7 cells after 48 hrs by sulforhodamine B assay; assay type: functional, cell-based; details: MCF7, 48 h
[3] = organism: Bos taurus; assay: Inhibition of [3H]colchicine binding to bovine tubulin at 5 uM after 10 mins by DEAE-cellulose filter method
[4] = test system: U-937; assay: Cytotoxicity against human U937 cells at 10 to 200 nM by MTT assay; assay type: functional, cell-based; details: TDE = time-dependent effect
Outline: (§1)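 MTT assay. Seeded 10^5 cells/well, compound added after 24 h at 10, 30, 50, 100, 150, 200 nM for 24 or 48 h. MTT 1 mg/mL, 2 h at 37 °C in dark, formazan dissolved in DMSO, read at 550 nm. Triplicate; 0.5% DMSO control.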

[5] = test system: HeLa; assay: Antiproliferative activity against human HeLa cells assessed as cell proliferation at 0.5 uM after 24 hrs by MTT assay relative to control; assay type: functional; details: read-out: Activity
Outline: (§2)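 HeLa and HCT116/chr3 cells grown at 37 °C, 5% CO2 in D-MEM with 10% fetal calf serum (HCT116/chr3 medium plus 500 μg/mL G418). Seeded 1 × 10^3 cells/well, treated 24 h later for 24 h from 10 mM DMSO stock; 1% DMSO solvent control. Quadruplicate, repeated three times; given as % of control ± SD.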

[6] = test system: M14; assay: Cytotoxicity against human M14 cells assessed as effect on cell morphology at 300 nM after 48 hrs by time-lapse microscopy; assay type: functional, cell-based
Outline: (§3)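 Morphology of HEK and M14 cells followed by time-lapse microscopy in 96-well plates at 37 °C, 5% CO2, with images captured every hour over 48 h.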

[7] = Growth inhibition of HSMC; assay type: cell-based; details: Homo sapiens
Outline: (§4)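 Human aortic smooth muscle, PtK2 kidney epithelial, rat A10 aortic smooth muscle and HUVEC lines grown as the supplier recommends, under 5% CO2.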

[8] = test system: HUVEC; assay: Growth inhibition of HUVEC; assay type: cell-based; details: Homo sapiens; outline: as §4
[9] = test system: HCT-116; assay: Antiproliferative activity against human HCT116 cells expressing mismatch repair gene MLH1 complemented with chromosome 3 assessed as cell proliferation at 0.5 uM after 24 hrs by MTT assay relative to control; assay type: functional; details: HCT-116, 24 h, read-out: Activity; outline: as §2
[10] = test system: MCF7; assay: Selectivity index, ratio of IC50 for rat A10 cells to IC50 for human MCF7 cells; assay type: functional
Outline: (§5)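 Selectivity index: IC50 in the named nontransformed line divided by IC50 in MCF-7 cells.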

[11] = test system: M14; assay: Cytotoxicity against human M14 cells after 48 hrs by MTT assay; assay type: functional, cell-based; outline: as §1
[12] = test system: HEK293; assay: Cytotoxicity against HEK293 cells after 48 hrs by MTT assay; assay type: cell-based, Homo sapiens; outline: as §1
[13] = test system: MCF7; assay: Selectivity index, ratio of IC50 for HUVEC to IC50 for human MCF7 cells; outline: as §5
[14] = test system: HCT-116; assay: Antiproliferative activity against human HCT116 cells expressing mismatch repair gene MLH1 complemented with chromosome 3 assessed as cell proliferation at 1 uM after 24 hrs by MTT assay relative to control; assay type: functional; details: HCT-116, 24 h, read-out: Activity; outline: as §2
[15] = test system: MCF7; assay: Selectivity index, ratio of IC50 for Potorous tridactylus PtK2 cells to IC50 for human MCF7 cells; assay type: functional; outline: as §5
[16] = test system: HEK293; assay: Cytotoxicity against HEK293 cells assessed as effect on cell morphology at 300 nM after 48 hrs by time-lapse microscopy; assay type: cell-based; details: human, hek293, 48 h, 0.3 µM; outline: as §3
[17] = test system: A10; assay: Growth inhibition of rat A10 cells; assay type: cell-based; outline: as §4
[18] = test system: U-937; assay: Cytotoxicity against human U937 cells after 48 hrs by MTT assay; assay type: functional, cell-based; outline: as §1
[19] = test system: HeLa; assay: Antiproliferative activity against human HeLa cells assessed as cell proliferation at 1 uM after 24 hrs by MTT assay relative to control; assay type: functional; details: read-out: Activity; outline: as §2
[20] = test system: HEK293; assay: Cytotoxicity against HEK293 cells at 10 to 200 nM by MTT assay; assay type: cell-based; details: human, hek293, 0.2 µM; TDE = time-dependent effect; outline: as §1
[21] = test system: M14; assay: Cytotoxicity against human M14 cells at 10 to 200 nM by MTT assay; assay type: functional, cell-based; details: TDE = time-dependent effect; outline: as §1
[22] = Growth inhibition of mouse J774.1 cells at 300 nM after 48 hrs by MTT assay relative to control; assay type: cell-based; details: read-out: GI
[23] = Growth inhibition of Potorous tridactylus PtK2 cells; assay type: cell-based; outline: as §4
[24] = organism: Homo sapiens; assay: Selectivity index, ratio of IC50 for HSMC to IC50 for human MCF7; outline: as §5

COc1cc(Cc2c[nH]c3ccc(Cl)cc23)cc(OC)c1OC
IC50 [1]: 24000 nM

COc1cc(C(=O)c2c[nH]c3ccc(Cl)cc23)cc(OC)c1OC
IC50 [1]: 2500 nM | IC50 [2]: 53 nM | inhibition [3]: 44%

CCOC(=O)c1[nH]c2ccccc2c1C(=O)c1cc(OC)c(OC)c(OC)c1
IC50 [1]: 2600 nM | IC50 [2]: 80 nM | inhibition [3]: 51%

CCOC(=O)c1[nH]c2ccc(Cl)cc2c1Sc1cc(OC)c(OC)c(OC)c1
IC50 [1]: 2200 nM | inhibition [3]: 53%

COC(=O)c1[nH]c2ccccc2c1Cc1cc(OC)c(OC)c(OC)c1
IC50 [1]: 4200 nM | IC50 [2]: 190 nM | inhibition [3]: 33%

COc1cc(Sc2c[nH]c3ccc(Cl)cc23)cc(OC)c1OC
IC50 [1]: 2600 nM | inhibition [3]: 51%

CCOC(=O)c1[nH]c2ccc(Cl)cc2c1Cc1cc(OC)c(OC)c(OC)c1
IC50 [1]: 2500 nM | IC50 [2]: 230 nM | inhibition [3]: 39%

CCOC(=O)c1cccn1Cc1cc(OC)c(OC)c(OC)c1
IC50 [1]: > 40000 nM

COC(=O)c1[nH]c2ccc(OC)cc2c1C(O)c1cc(OC)c(OC)c(OC)c1 (stereo unspecified)
IC50 [1]: > 40000 nM

CCOC(=O)c1[nH]c2ccccc2c1Cc1cc(OC)c(OC)c(OC)c1
IC50 [1]: 5400 nM

CCOC(=O)c1c(CC)c(CC)c(C)n1Cc1cc(OC)c(OC)c(OC)c1
IC50 [1]: > 40000 nM

CCOC(=O)c1[nH]c2ccc(Cl)cc2c1C(=O)Cc1cc(OC)c(OC)c(OC)c1
IC50 [1]: > 40000 nM

COC(=O)c1[nH]c2ccc(Cl)cc2c1Cc1cc(OC)c(OC)c(OC)c1
IC50 [1]: 1700 nM | IC50 [2]: 87 nM | inhibition [3]: 49%

CCOC(=O)c1[nH]c2ccc(OC)cc2c1C(=O)c1cc(OC)c(OC)c(OC)c1
IC50 [1]: 2600 nM | IC50 [2]: 90 nM | inhibition [3]: 49%

CCOC(=O)c1c(C)c(C)c(C)n1Cc1cc(OC)c(OC)c(OC)c1
IC50 [1]: > 40000 nM

CCOC(=O)c1[nH]c2ccc(Cl)cc2c1C(=O)C(=O)c1cc(OC)c(OC)c(OC)c1
IC50 [1]: > 40000 nM

COc1ccc2[nH]cc(Sc3cc(OC)c(OC)c(OC)c3)c2c1
IC50 [1]: 4100 nM | IC50 [2]: 22 nM | inhibition [3]: 61%

CCOC(=O)c1[nH]c2ccc(OC)cc2c1C(O)c1cc(OC)c(OC)c(OC)c1 (stereo unspecified)
IC50 [1]: > 40000 nM

COC(=O)c1[nH]c2ccc(Cl)cc2c1C(=O)c1cc(OC)c(OC)c(OC)c1
IC50 [1]: 1600 nM | IC50 [2]: 30 nM | inhibition [3]: 61%

COC(=O)c1[nH]c2ccc(OC)cc2c1S(=O)c1cc(OC)c(OC)c(OC)c1 (stereo unspecified)
IC50 [1]: > 40000 nM

COC(=O)c1[nH]c2ccccc2c1Sc1cc(OC)c(OC)c(OC)c1
IC50 [1]: 2900 nM | inhibition [3]: 74%

COC(=O)c1[nH]c2ccccc2c1C(=O)c1cc(OC)c(OC)c(OC)c1
IC50 [1]: 2700 nM | IC50 [2]: 33 nM | inhibition [3]: 49%

COc1cc(Sc2c[nH]c3ccccc23)cc(OC)c1OC
IC50 [1]: 2600 nM | inhibition [3]: 68%

CCOC(=O)c1[nH]c2ccc(OC)cc2c1Cc1cc(OC)c(OC)c(OC)c1
IC50 [1]: 2800 nM | IC50 [2]: 93 nM | inhibition [3]: 42%

COc1ccc2[nH]cc(Cc3cc(OC)c(OC)c(OC)c3)c2c1
IC50 [1]: 14000 nM

CCOC(=O)c1cn(Cc2cc(OC)c(OC)c(OC)c2)cn1
IC50 [1]: > 40000 nM

COC(=O)c1[nH]c2ccc(OC)cc2c1S(=O)(=O)c1cc(OC)c(OC)c(OC)c1
IC50 [1]: > 40000 nM

CCOC(=O)c1[nH]c2ccc(Cl)cc2c1C(=O)c1cc(OC)c(OC)c(OC)c1
IC50 [1]: 1400 nM | IC50 [2]: 110 nM | inhibition [3]: 49%

CCOC(=O)c1[nH]c2ccc(OC)cc2c1Sc1cc(OC)c(OC)c(OC)c1
IC50 [1]: 2400 nM | IC50 [2]: 46 nM | inhibition [3]: 71%

CCOC(=O)c1c(C)cc(C)n1Cc1cc(OC)c(OC)c(OC)c1
IC50 [1]: > 40000 nM

COC(=O)c1[nH]c2ccc(OC)cc2c1C(=O)c1cc(OC)c(OC)c(OC)c1
Activity [4]: tde | growth at 0.5 µM [5]: 55% | Activity [6]: Active | IC50 [7]: 35 nM | IC50 [8]: 110 nM | growth at 0.5 µM [9]: 57% | IC50 [1]: 670 nM | Ratio IC50 [10]: 5.6 | Activity [11]: Dose-dependent effect | IC50 ([11]; M14, 48 h): 100 nM | IC50 ([12]; Homo sapiens, HEK293, 48 h): 140 nM | Activity ([12]; human, hek293, 48 h): Dose-dependent effect | Ratio IC50 [13]: 6.5 | growth at 1 µM [14]: 55% | Ratio IC50 [15]: 11 | Activity [16]: Toxic | IC50 [17]: 95 nM | Activity [18]: Dose-dependent effect | IC50 ([18]; U-937, 48 h): 155 nM | IC50 [2]: 17 nM | growth at 1 µM [19]: 54% | Activity [20]: tde | Activity [21]: tde | inhibition at 48 h, 0.3 µM [22]: 20% | IC50 [23]: 190 nM | Ratio IC50 [24]: 2.1 | inhibition [3]: 78%

COc1cc(C(=O)c2c[nH]c3ccccc23)cc(OC)c1OC
IC50 [1]: 3500 nM | IC50 [2]: 150 nM | inhibition [3]: 26%

CCOC(=O)c1[nH]c2ccc(Cl)cc2c1CCc1cc(OC)c(OC)c(OC)c1
IC50 [1]: > 40000 nM

COc1cc(Cc2c[nH]c3ccccc23)cc(OC)c1OC
IC50 [1]: 28000 nM

CC(=O)O[C@H]1C(=O)[C@@]2(C)[C@H]([C@H](OC(=O)c3ccccc3)[C@]3(O)C[C@H](OC(=O)[C@H](O)[C@@H](NC(=O)c4ccccc4)c4ccccc4)C(C)=C1C3(C)C)[C@]1(OC(C)=O)CO[C@@H]1C[C@@H]2O [PACLITAXEL]
IC50 [7]: 6 nM | IC50 [8]: 7 nM | IC50 [23]: 21 nM

COc1cc(Cn2c(C)c(C)c(C)c2C(=O)OCCOCCO)cc(OC)c1OC
IC50 [1]: > 40000 nM

CCOC(=O)c1cccn1C(=O)c1cc(OC)c(OC)c(OC)c1
IC50 [1]: 32000 nM | IC50 [2]: > 2500 nM
